This is one part of a sample in which hits are shown more often than they occur.
697 NFkB inh – lowers PMA/ionomycin-induced NF-kB signal in 697 B cells | 697 B-cell NF-kB luciferase reporter, 16 h | inhibition, % at 4 µM | actives 0.33% (n = 330,000) | AID 435022; in the data active = inhibition above about 35%
CHOP UPR activ – activators of apoptotic arm of unfolded protein response (CHOP); activation, % at 10 µM; CHO-CHOP luciferase reporter, UPR activation, luminescence; percent of tunicamycin response over DMSO baseline; actives 0.34% (n = 330,000);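 active = at 10 µM dose, activation of 40% or more, normalized to positive control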;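 note: 100% = tunicamycin at 10 µg/mL and 0% = DMSO alone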
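Test system: CHO CHOP reporter cells. Input: 500 CHO-CHOP cells per well. Medium: F12 with 10% FBS. Technique: luciferase luminescence. Measure: percent activation relative to tunicamycin control. Dosing: 10 µM compound, 0.5% DMSO. Timing: 16-18 h cell attachment, then 6 h compound exposure, 37 °C.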
Jurkat NFkB inh – lowers PMA/ionomycin-induced NF-kB signal in Jurkat cells | PMA/ionomycin-induced NF-kB luciferase reporter, luminescence | inhibition, % at 4 µM | actives 0.53% (n = 330,000) | AID 435003; in the data active = inhibition above about 50%
CHOP inh – CHOP inhibition in unfolded protein response; actives 3.8% (n = 220,000); inhibition, % at 10 µM; CHO-K1 CHOP-promoter luciferase, tunicamycin-induced, 15-18 h;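 active = compounds that reduced the stress-induced luciferase reporter signal by more than about 70% of percent inhibition, limit read from the data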;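 note: 0% = tunicamycin plus vehicle and 100% = wells without tunicamycin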
UPR XBP1 act – activators of adaptive arm of unfolded protein response (XBP1); CHO-XBP1 luciferase reporter, IRE1-XBP1 UPR activation, luminescence; percent of tunicamycin response, DMSO as zero; activation, % at 20 µM; actives 0.33% (n = 330,000); AID 463104;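 active = versus positive control, 20 µM dose yields 30% or more activation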;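 note: 100% = tunicamycin at 10 µg/mL and 0% = DMSO only wells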
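Signal: luciferase luminescence; Assay system: CHO-XBP1 luciferase reporter cells; Amount: one thousand reporter cells per well; Dosing: 20 µM single concentration, DMSO 1%; Benchmarks: high control tunicamycin 10 µg/mL final, low control DMSO vehicle only; Schedule: 6 h compound exposure at 37 °C, 5% CO2; Evaluation: percent activation relative to tunicamycin reference.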
UPR XBP1 confirm – adaptive UPR (XBP1) activation, confirmed. shares compounds with UPR XBP1 act. CHO-XBP1 IRE1-XBP1 luciferase reporter, luminescence. activation, % at 20 µM. actives 63% (n = 1,000);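 active = reporter signal at least 30% of the positive control's activation in two or more of four replicate wells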;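 note: plate controls were DMSO negative control for no effect and tunicamycin 10 µg/mL positive control for full effect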
Starred values were filed as active, the others as inactive; . = not tested or not shown.

SMILES	697 NFkB inh	CHOP UPR activ	Jurkat NFkB inh	CHOP inh	UPR XBP1 act	UPR XBP1 confirm
COc1ccc2oc(-c3ccc(C)c(NC(=O)c4ccc(N5CCOCC5)c([N+](=O)[O-])c4)c3)nc2c1	-94	8	-127	5	119*	140*
Cc1ccccc1C(=O)Nc1nnc(SC(C)C)s1	-14	5	-9	47	5	.
O=c1[nH]c(Nc2ccc3c(c2)OCCO3)nnc1Cc1ccccc1	-7	1	-12	-4	2	.
Cc1cc(C)c(C#N)c(SCC(=O)N2CCCCC2)n1	-13	1	-10	-17	34*	0
Cc1ccc(Nc2nc(NCCO)c3ccccc3n2)cc1C	-32	14	-7	.	39*	39*
O=C(Nc1ccc(Oc2ccc(NC(=O)Nc3ccccc3Cl)cc2)cc1)Nc1ccccc1Cl	-207	15	8	94*	44*	54*
CCOC(=O)/C(C#N)=C\c1ccc(OCC(=O)Nc2ccc(C)cc2C)c(OC)c1	20	11	1	53	37*	2
Cn1c(=O)c2c(nc(N3CCCCC3)n2C)n(C)c1=O	-10	-3	0	-26	52*	0
Nc1nc(NCC2CCCO2)nc(Nc2cccc(Cl)c2)c1[N+](=O)[O-] (configuration not stated)	4	1	0	28	36*	1
COc1ccc(C2=CC(=O)OC3(CCCC3)O2)cc1	8	-2	-7	18	2	.
O=C(C[n+]1ccccc1)Nc1ccccc1Br	29	-2	13	23	-4	.
O=C(Nc1ccc(CN2CCCCC2)cc1)c1sc2ccccc2c1Cl	-21	6	-40	-11	3	.
O=C(COc1ccccc1)OCc1csc(Nc2ccccc2)n1	12	-2	3	-9	3	.
CCOC(=O)c1nnc(-c2ccc(C)cc2)nc1Sc1cccc(Cl)c1	-5	36	-12	59	48*	46*
CN(CC(=O)Nc1ccc(C#N)cc1)Cc1ccc(Cl)cc1	-37	-2	13	42	-2	.
COc1ccc(C(C(=O)NC2CCCC2)N(C(=O)c2snc(-c3ccc(F)cc3)c2N)c2ccccc2)cc1 (configuration not stated)	6	19	15	28	32*	16
Cc1ccc2c(c1)C(=O)C(=O)N2Cc1ccc(Cl)cc1	-2	5	8	.	37*	30*
O=C(CCl)Nc1ccccc1Sc1ccc(Cl)cc1	9	25	38	-26	45*	7
COc1cc(/C=N/NC(N)=O)c(Br)cc1OCC(=O)Nc1ccccc1C	1	4	-8	51	109*	72*
COC(=O)c1cn[nH]c1NC(=S)Nc1ccccc1C	-54	2	8	9	2	.
O=C(Nc1nc(-c2ccc(S(=O)(=O)N3CCOCC3)cc2)cs1)c1ccccc1	-37	4	30	18	3	.
O=C(Cn1c2ccccc2c(=O)c2cc([N+](=O)[O-])ccc21)Nc1ccccc1Cl	0	29	-2	36	118*	80*
COC(=O)C1=C(C)N(Cc2ccccc2)C(=NCc2ccccc2)N[C@H]1c1cccc(C(F)(F)F)c1	26	8	5	.	30*	18
CN(Cc1c(F)cccc1Cl)C(=O)c1ccc2ccccc2n1	17	0	-17	.	-1	.
Oc1ccc2ccccc2c1CNc1ccccn1	17	1	-1	.	-3	.
SMILES	697 NFkB inh	CHOP UPR activ	Jurkat NFkB inh	CHOP inh	UPR XBP1 act	UPR XBP1 confirm
O=C(CN1CCCCC1)Nc1c2c(nc3ccccc13)N(c1ccccc1)CC2	7	3	-5	86*	56*	29
COc1cc([C@@H]2c3cc4c(cc3[C@@H](O)[C@H]3COC(=O)[C@H]23)OCO4)cc(OC)c1O[Si](C)(C)C(C)(C)C	-1	1	9	87*	58*	48*
O=C(N[C@@H]1C/C=C\C[C@H](CC(=O)N(CCO)Cc2ccccc2)C(=O)N[C@@H](Cc2ccccc2)COC1=O)OCC1c2ccccc2-c2ccccc21	-1	33	-2	.	50*	13
COc1ccc(/C=N/NC(=O)c2ccc3nc[nH]c3c2)cc1	-15	2	-11	-3	0	.
C/C(=N\NC(=O)CC1N=C(Cc2ccccc2)NNC1=O)c1ccccc1 (configuration not stated)	9	0	2	36	1	.
CCCCCCCCCCCCCCCCCC(=O)OC(CC(=O)O)C[N+](C)(C)C (configuration not stated)	.	.	.	-8	.	.
CCc1cc2cc3c(cc2nc1SCC(=O)Nc1nccs1)OCO3	-13	8	-15	44	57*	14
COc1cc(/C=C(\C#N)C(=O)Nc2ccccc2)ccc1OCCN1CCOCC1	-54	1	-2	.	-5	.
Cc1ccc2nc(Nc3nc(-c4ccccc4)cc(=O)[nH]3)nc(C)c2c1	16	5	-3	48	67*	72*
C=CCN(CC=C)S(=O)(=O)c1ccc2nc(NC(=O)C3CCCO3)sc2c1 (configuration not stated)	-4	0	5	15	-2	.
Cc1oc2c(Cl)c(Cl)c(O)c(CN(C)C)c2c1C(=O)c1ccc(Cl)cc1	-20	0	13	.	-1	.
Cc1cccc2c1Sc1ccc(Cl)cc1CC2N1CCNCC1 (configuration not stated)	-28	8	15	.	31*	37*
COc1ccc2c(c1)[nH]c1c(=O)n(/N=C/C3C(C)C=C(C)CC3C)c(=O)[nH]c12 (configuration not stated)	14	2	16	41	56*	86*
CCNC(=O)NC(=O)CSc1cccc(C(F)(F)F)c1	-12	-3	-1	40	0	.
CN(C)NC1=CC(=[N+]2CCCC2)CC(C)(C)C1	-5	0	-1	-19	-1	.
CC1(C)Cc2c(c(N3CCOCC3)nc3sc4c(NCC5CCCO5)nnnc4c23)CS1 (configuration not stated)	5	9	-3	0	33*	6
COc1cc(-c2ccc3oc(-c4ccsc4)cc3c2)cc(OC)c1OC	0	6	-20	.	61*	32*

Source: PubChem (several laboratories)
